Laboratory results as given in ChEMBL document CHEMBL1124568, “2,4-Diamino-5-benzylpyrimidines as antibacterial agents. 13. Some alkenyl derivatives with high in vitro activity against anaerobic organisms” (J Med Chem, 1989).
Values after ≈ are worked out from the molar mass of the structure shown.

Experiments:
[1] = Half-life in dogs Plasma; format: ADME, organism-based, Canis lupus familiaris; conditions: dog
In short: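 Two fasted (18 h) male beagles received 5 mg/kg […] (free base), co-dosed with 5 mg/kg trimethoprim in propylene glycol. Jugular plasma was sampled from 0.17 to 24 h. Drug was extracted, separated by TLC and read by fluorescence densitometry. t1/2 came from least-squares linear regression of the postabsorption segment of the plasma curve.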

[2] = system: Phocaeicola vulgatus; experiment: Ratio of antibacterial (Bacteroides vulgatus) activities compared to that of trimethoprim and metronidazole; format: functional
[3] = system: Bacteroides thetaiotaomicron; experiment: Ratio of antibacterial (Bacteroides thetaiotaomicron) activities compared to that of trimethoprim and metronidazole; format: functional
[4] = system: Clostridioides difficile; experiment: Ratio of antibacterial (Clostridium difficile) activities compared to that of trimethoprim and metronidazole; format: functional
[5] = system: Clostridium perfringens; experiment: Ratio of antibacterial (Clostridium perfringens) activities compared to that of trimethoprim and metronidazole; format: functional
[6] = target: T1, Dihydrofolate reductase (Rattus norvegicus, UniProt Q920D2); experiment: In vitro inhibition of rat liver dihydrofolate reductase.; conditions: read-out: I50
T1 sequence (Q920D2 whole entry): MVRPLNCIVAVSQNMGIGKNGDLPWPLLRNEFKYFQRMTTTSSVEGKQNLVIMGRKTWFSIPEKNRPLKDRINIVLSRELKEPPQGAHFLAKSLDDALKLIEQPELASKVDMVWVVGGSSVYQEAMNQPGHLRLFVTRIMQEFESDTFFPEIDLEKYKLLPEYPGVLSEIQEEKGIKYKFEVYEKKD

[7] = system: Escherichia coli; experiment: Antibacterial (Escherichia coli) activity compared to trimethoprim.; format: functional
In short: (§1)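 Each MIC is divided by the MIC of trimethoprim run alongside. Serial dilutions were normally 0.1, 0.3, 1, 3, 10, etc., and occasionally 1, 5 and 10. For E. coli the value is the average over six strains.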

[8] = system: Fusobacterium nucleatum; experiment: Ratio of antibacterial (Fusobacterium nucleatum) activities compared to that of trimethoprim and metronidazole; format: functional
[9] = system: Klebsiella pneumoniae; experiment: Antibacterial (Klebsiella pneumoniae CN3632) activity compared to trimethoprim.; format: functional; in short: as §1
[10] = system: Mycolicibacterium smegmatis; experiment: Antibacterial (Mycobacterium smegmatis S3254) activity compared to trimethoprim.; format: functional; in short: as §1
[11] = system: Pasteurella multocida; experiment: Antibacterial (Pasteurella multocides ATCC 6587) activity compared to trimethoprim.; format: functional; in short: as §1
[12] = system: Proteus vulgaris; experiment: Antibacterial (Proteus vulgaris CN329) activity compared to trimethoprim.; format: functional; in short: as §1
[13] = Antibacterial (Salmonella typhi CN512) activity compared to trimethoprim.; format: functional, salmonella typhosa
[14] = system: Shigella flexneri; experiment: Antibacterial (Shigella flexneri CN6007) activity compared to trimethoprim.; format: functional; in short: as §1
[15] = system: Serratia marcescens; experiment: Antibacterial (Serratia marcescens CN2398) activity compared to trimethoprim.; format: functional; in short: as §1
[16] = system: Streptococcus pyogenes; experiment: Antibacterial ([…] CN10) activity compared to trimethoprim.; format: functional; in short: as §1
[17] = system: Staphylococcus aureus; experiment: Antibacterial (Staphylococcus aureus CN491) activity compared to trimethoprim.; format: functional; in short: as §1
[18] = system: Klebsiella aerogenes; experiment: Antibacterial (Enterobacter aerogenes 2201/86) activity compared to trimethoprim.; format: functional; in short: as §1
[19] = system: Klebsiella aerogenes; experiment: Ratio of antibacterial (Enterobacter aerogenes, 2201/86) activities of compound and trimethoprim; format: functional; in short: as §1
[20] = system: Klebsiella pneumoniae; experiment: Ratio of antibacterial (Klebsiella pneumoniae CN3632) activities of compound and trimethoprim; format: functional; in short: as §1
[21] = system: Proteus vulgaris; experiment: Ratio of antibacterial (Proteus vulgaris CN329) activities of compound and trimethoprim; format: functional; in short: as §1
[22] = system: Shigella dysenteriae; experiment: Ratio of antibacterial (Shigella dysentariae CN513) activities of compound and trimethoprim; format: functional
[23] = system: Staphylococcus aureus; experiment: Ratio of antibacterial (Staphylococcus aureus CN491) activities of compound and trimethoprim; format: functional; in short: as §1
[24] = system: Salmonella; experiment: Ratio of antibacterial (Salmonella typhi CN512) activities of compound and trimethoprim; format: functional, salmonella typhosa
[25] = system: Escherichia coli; experiment: Ratio of antibacterial (Escherichia coli CN314) activities of compound and trimethoprim; format: functional
[26] = target: T2, Dihydrofolate reductase (Escherichia coli, UniProt P0ABQ4); experiment: In vitro inhibition of dihydrofolate reductase of Escherichia coli; conditions: read-out: I50
T2 sequence (P0ABQ4 whole entry): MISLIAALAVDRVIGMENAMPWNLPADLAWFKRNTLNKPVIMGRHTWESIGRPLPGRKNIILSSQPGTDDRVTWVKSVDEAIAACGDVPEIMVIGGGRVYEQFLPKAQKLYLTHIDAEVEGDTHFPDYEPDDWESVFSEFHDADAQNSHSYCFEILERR
In short: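 The E. coli DHFR assay contained 1 nM enzyme, with the lower limit for I50 arbitrarily set at 2 nM. I50 was estimated from plots of % inhibition of steady-state velocity vs log inhibitor concentration.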

[27] = system: Streptococcus pyogenes; experiment: Ratio of antibacterial (Streptococcus pyogenes CN10) activities of compound and trimethoprim

Structure (SMILES)	half-life [1] [h]	MIC [2] [µg/mL]	MIC [3] [µg/mL]	MIC [4] [µg/mL]	MIC [5] [µg/mL]	IC50 [6] [µM]	MIC [7] [µg/mL]	MIC [8] [µg/mL]	MIC [9] [µg/mL]	MIC [10] [µg/mL]	MIC [11] [µg/mL]	MIC [12] [µg/mL]	MIC [13] [µg/mL]	MIC [14] [µg/mL]	MIC [15] [µg/mL]	MIC [16] [µg/mL]	MIC [17] [µg/mL]	MIC [18] [µg/mL]	other results
C/C=C/c1cc(Cc2cnc(N)nc2N)cc(OC)c1OC	2.25	0.8	1.6	> 25	> 25	57	6 (≈ 20 µM)	0.8	10 (≈ 33.3 µM)	3 (≈ 9.99 µM)	10 (≈ 33.3 µM)	3 (≈ 9.99 µM)	3 (≈ 9.99 µM)	10 (≈ 33.3 µM)	1 (≈ 3.33 µM)	0.1 (≈ 0.333 µM)	0.1 (≈ 0.333 µM)	10 (≈ 33.3 µM)	
C=CCc1cc(Cc2cnc(N)nc2N)cc(OC)c1OC	0.84	1.6	1.6	> 25	> 25	50	6 (≈ 20 µM)	0.4	10 (≈ 33.3 µM)	3 (≈ 9.99 µM)	10 (≈ 33.3 µM)	10 (≈ 33.3 µM)	3 (≈ 9.99 µM)	10 (≈ 33.3 µM)	3 (≈ 9.99 µM)	0.3 (≈ 0.999 µM)	0.1 (≈ 0.333 µM)	10 (≈ 33.3 µM)	
C=CCc1cc(Cc2cnc(N)nc2N)cc(OC)c1O	0.7	1.6	1.6	> 25	> 25	14.7	1 (≈ 3.49 µM)	0.2	0.3 (≈ 1.05 µM)	3 (≈ 10.5 µM)	1 (≈ 3.49 µM)	3 (≈ 10.5 µM)	3 (≈ 10.5 µM)	1 (≈ 3.49 µM)	3 (≈ 10.5 µM)	1 (≈ 3.49 µM)	0.3 (≈ 1.05 µM)	1 (≈ 3.49 µM)	
C/C=C/c1cc(Cc2cnc(N)nc2N)cc(CCC)c1OC		0.4	0.4	12.5	12.5	24	26 (≈ 83.2 µM)	0.8	100 (≈ 320 µM)	2 (≈ 6.4 µM)	20 (≈ 64 µM)	> 100	20 (≈ 64 µM)	100 (≈ 320 µM)	> 5	0.1 (≈ 0.32 µM)	1 (≈ 3.2 µM)	100 (≈ 320 µM)	
C=CCOc1ccc(Cc2cnc(N)nc2N)cc1OC				> 25	> 25	49	7.6 (≈ 26.5 µM)	0.8	10 (≈ 34.9 µM)	3 (≈ 10.5 µM)	10 (≈ 34.9 µM)	3 (≈ 10.5 µM)	10 (≈ 34.9 µM)	10 (≈ 34.9 µM)	10 (≈ 34.9 µM)	3 (≈ 10.5 µM)	10 (≈ 34.9 µM)	10 (≈ 34.9 µM)	
C=CCOc1cc(Cc2cnc(N)nc2N)cc(OC)c1OC		6.2	12.5	> 25	> 25	150		0.8	10 (≈ 31.6 µM)	3 (≈ 9.48 µM)	10 (≈ 31.6 µM)	10 (≈ 31.6 µM)	10 (≈ 31.6 µM)	10 (≈ 31.6 µM)	3 (≈ 9.48 µM)	0.3 (≈ 0.948 µM)	0.3 (≈ 0.948 µM)	10 (≈ 31.6 µM)	
CCOc1cc(Cc2cnc(N)nc2N)cc2c1OCO2						37													MIC [19]: 10 µg/mL; MIC [20]: 30 µg/mL; MIC [21]: 10 µg/mL; MIC [22]: 10 µg/mL; MIC [23]: 10 µg/mL; MIC [24]: 30 µg/mL; MIC [25]: 30 µg/mL; IC50 [26]: 0.041 µM; MIC [27]: 1 µg/mL
C=CCOc1ccc(Cc2cnc(N)nc2N)cc1CC=C				> 25	> 25	11	72 (≈ 243 µM)	0.8	> 100	> 100	500 (≈ 1690 µM)	> 50	1000 (≈ 3370 µM)	500 (≈ 1690 µM)	> 10	2 (≈ 6.75 µM)	10 (≈ 33.7 µM)	> 100	
CCOc1cc(Cc2cnc(N)nc2N)cc(OC)c1OC	3.13					140	2.6 (≈ 8.54 µM)		1 (≈ 3.29 µM)	1 (≈ 3.29 µM)	1 (≈ 3.29 µM)	1 (≈ 3.29 µM)	1 (≈ 3.29 µM)	1 (≈ 3.29 µM)	3 (≈ 9.86 µM)	0.3 (≈ 0.986 µM)	0.3 (≈ 0.986 µM)	1 (≈ 3.29 µM)	
